KCNQ1 act = potentiates or activates the human KCNQ1 potassium channel; P51787; CHO-K1 KCNQ1, thallium flux FluxOR fluorescence; hits give high values; B-score at 10 µM; 310,000 tested, 0.35% active; AID 2648;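 active means fluorescence ratio B-score, a plate-corrected score, at least three library SD, with initial intensity B-score within 5 SD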
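System: Stable KCNQ1 CHO-K1 line | Incubation: 90 min dye loading and 20 min compound exposure, both at room temperature | Measure: Ratio B score | Medium: Assay buffer for compound exposure, DMSO matched across wells | Compound dosing: Single-concentration screen | Probe or stimulus: K+/Tl+ depolarizing stimulus | Measured by: Kinetic FluxOR fluorescence, 10 s baseline plus 110 s post-stimulus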
hERG protect = shields human hERG channel from block by proarrhythmic agents; Q12809; CHO-hERG, FluxOR thallium flux, dofetilide IC70 present; activation (rescue from dofetilide block), less the hit threshold, % at 10 µM; 310,000 tested, 0.51% active; AID 1511;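 active means activation above the mean of controls blocked by dofetilide plus 5 SD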;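 further: thallium influx through hERG after potassium depolarization seen as dye fluorescence rise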
KCNK3 block = human KCNK3 channel inhibition, primary screen; O14649; CHO-KCNK3 thallium flux, FluxOR fluorescence; hits give low values; AID 602410; B-score at 10 µM; 340,000 tested, 0.84% active;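 active means B-score under library mean minus 4 SD, starting fluorescence ratio at most library mean plus 5 SD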;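 further: more negative B-score means stronger inhibition of thallium flux through KCNK3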
Kir21 inh = inhibitors of mouse Kir2.1 inward-rectifier potassium channel. HEK293-Kir2.1, FluxOR thallium flux fluorescence; hits give low values. B-score at 10 µM. 310,000 tested, 0.85% active. AID 1672;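 active means fluorescence ratio B-score at or below minus 3 SD of library scores, with starting-brightness B-score within 2 SD, cut at about -4.2 in these data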;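 further: channel flux triggered by added potassium and thallium sulfate stimulus; B-score of peak minus minimum fluorescence over baseline after thallium stimulus; more negative B-score means stronger Kir2.1 block with less thallium influx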
KCNK9 block = human KCNK9 channel inhibition; Q9NPC2; HEK293 KCNK9, FluxOR thallium flux fluorescence; hits give low values; B-score at 10 µM; 310,000 tested, 1.2% active;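 active means ratio B-score over 3 SD below the library mean, with starting fluorescence within 5 SD of its mean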;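 further: negative B-score means less thallium flux so channel inhibition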
KCNQ1 block = human KCNQ1 channel inhibition; CHO-K1 KCNQ1, FluxOR thallium flux fluorescence; hits give high values; B-score at 10 µM; 310,000 tested, 1.3% active; AID 2642;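 active means compounds whose thallium flux B-score, printed positive for inhibition, exceeds three library SD while starting fluorescence stays within three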;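 further: channel opened by potassium depolarization with thallium stimulus after 20 min compound exposure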
KCNQ1 inh valid = confirmation of human KCNQ1 potassium channel inhibitors. shares compounds with KCNQ1 block. KCNQ1 cell line, FluxOR thallium flux fluorescence. inhibition, % at 10 µM. 1,600 tested, 93% active. AID 588353;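 active means primary screen active, with duplicate mean exceeding buffer control mean plus 3 SD of buffer wells, cut at about 28% in these data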
CHO KCNQ1 ctr = counter-screen for KCNQ1 inhibitors: effect in parental CHO cells | shares compounds with KCNQ1 block | parental CHO-K1, FluxOR thallium flux fluorescence ratio; hits give low values; zero means no signal rise above baseline | fluorescence ratio (Tl flux) at 10 µM | 1,600 tested, 21% active;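 active means mean of duplicate thallium-flux fluorescence ratios in parental host cells more than 5 SD below the buffer control mean, cut at about 0.38 in these data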;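 further: ratio is peak minus minimum fluorescence divided by baseline fluorescence; actives read low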
KCNQ1 APC inh = blocks human KCNQ1 current in automated patch clamp. shares compounds with KCNQ1 block. KCNQ1-CHO cells. calls only at 10 µM. 490 tested, 20% active. AID 624120;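 active means KCNQ1 current drop exceeding 3 SD of negative control wells, seen in both duplicate runs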;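 further: steady state current during a 2 s step from -80 to +40 mV; negative values mean current inhibition and positive values mean potentiation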
KCNQ2 spec = rat KCNQ2 inhibition in KCNQ1 inhibitor specificity screen; shares compounds with KCNQ1 block; KCNQ2 cells, FluxOR thallium flux fluorescence; inhibition, % at 10 µM; 1,600 tested, 71% active;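 active means mean percent inhibition of the KCNQ2 thallium signal more than 5 SD above the buffer-only control wells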;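 further: KCNQ2 expressed in CHO cells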
Target sequence (O88943 whole entry, looked up): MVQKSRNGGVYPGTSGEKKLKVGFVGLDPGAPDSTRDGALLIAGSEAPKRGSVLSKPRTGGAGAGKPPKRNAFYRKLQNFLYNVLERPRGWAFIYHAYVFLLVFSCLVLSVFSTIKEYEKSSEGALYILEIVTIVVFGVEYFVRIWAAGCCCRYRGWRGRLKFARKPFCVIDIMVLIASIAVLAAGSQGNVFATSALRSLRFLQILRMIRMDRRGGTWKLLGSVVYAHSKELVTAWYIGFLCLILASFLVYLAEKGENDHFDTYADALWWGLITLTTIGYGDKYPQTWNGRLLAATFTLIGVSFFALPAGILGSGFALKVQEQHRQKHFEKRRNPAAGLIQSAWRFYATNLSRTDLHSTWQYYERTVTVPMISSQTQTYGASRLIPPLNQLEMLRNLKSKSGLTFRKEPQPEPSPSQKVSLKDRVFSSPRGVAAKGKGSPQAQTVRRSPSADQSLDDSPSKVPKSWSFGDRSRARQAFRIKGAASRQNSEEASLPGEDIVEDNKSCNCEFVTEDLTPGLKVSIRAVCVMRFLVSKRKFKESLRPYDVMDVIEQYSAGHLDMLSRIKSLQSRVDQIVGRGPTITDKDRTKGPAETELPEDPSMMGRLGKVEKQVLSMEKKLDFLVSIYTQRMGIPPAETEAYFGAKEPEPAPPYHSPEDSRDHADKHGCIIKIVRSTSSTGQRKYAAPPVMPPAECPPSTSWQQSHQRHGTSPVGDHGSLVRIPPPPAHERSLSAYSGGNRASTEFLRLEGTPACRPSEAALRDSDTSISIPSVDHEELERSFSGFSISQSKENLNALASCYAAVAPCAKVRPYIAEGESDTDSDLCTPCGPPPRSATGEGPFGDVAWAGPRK
KCNQ1-KCNE1 inh = selectivity of KCNQ1 inhibitors: inhibition of human KCNQ1/KCNE1 channel. KCNQ1/KCNE1 cells, FluxOR thallium flux fluorescence. 1,600 tested, 77% active. shares compounds with KCNQ1 block. inhibition, % at 10 µM;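 active means mean percent inhibition of duplicate wells above the buffer-only control mean plus 3 SD of those controls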
Numbers stand for hits; – = inactive; · = no result given; + = active, no number. The list is not random: actives were taken first. Their share in the collection is about 3.7%.

SMILES	KCNQ1 act	hERG protect	KCNK3 block	Kir21 inh	KCNK9 block	KCNQ1 block	KCNQ1 inh valid	CHO KCNQ1 ctr	KCNQ2 spec	KCNQ1-KCNE1 inh	others
COc1ccc(CNCCC(c2ccc(OC(C)C)cc2)C(C)C)cc1OC (stereo not given)	–	–	–	–	–	–	·	·	·	·
CC1Sc2ccc(S(=O)(=O)N3CCC(C(=O)Nc4ccc(Cl)cc4)CC3)cc2NC1=O (stereo not given)	–	–	–	–	–	11	144.5	0.378	104.0%	167.5%
O=C(Nc1ccc2ccccc2c1)C(c1ccccc1)C1CCCC1 (stereo not given)	–	–	–	–	-7.5	15	138	0.31	123%	167%
O=c1c2c(nc3n1CCCCC3)-c1ccccc1CC21CCCC1	–	–	–	–	–	8	122	–	115%	150%	KCNQ1 APC inh=–
Cc1cc(C)cc(NC(=O)CSc2nc3ccccc3nc2N2CCCCC2)c1	–	–	–	–	–	6	68.5	–	92.0%	86.0%
Cc1ccc(Nc2nc3nonc3[nH]c2=O)cc1Cl	–	–	–	–	–	9	29.0	–	–	–
ON=C1C2CC=C(c3ccccc3)C1CCC2 (stereo not given)	·	·	–	·	·	·	·	·	·	·
C=C(CN(C)C)C(=O)c1ccc(OC2OC(COC(C)=O)C(OC(C)=O)C(OC(C)=O)C2OC(C)=O)cc1 (stereo not given)	·	·	–	·	·	·	·	·	·	·
O=C(/C=C/c1cccc([N+](=O)[O-])c1)c1ccc([N+](=O)[O-])o1	–	–	–	–	–	–	·	·	·	·
O=C(NCCSc1c[nH]c2ccccc12)c1ccco1	–	–	–	–	–	–	·	·	·	·
Cn1nnnc1Sc1ncnc2scc(-c3ccc(-c4ccccc4)cc3)c12	·	·	–	·	·	·	·	·	·	·
CN(C)c1ccc(N=Nc2ccccc2C(=O)OCC(=O)N(C)c2ccccc2)cc1	–	–	–	–	–	8	99	–	93%	121%	KCNQ1 APC inh=–
c1ccc(C(c2ccccn2)c2ccccn2)cc1	–	–	–	–	–	–	·	·	·	·
Clc1cccc(-c2cc3nc4c(c(N5CCOCC5)n3n2)CCCC4)c1	–	–	-9.1	–	–	6	101	–	78%	117%
CCOC(=O)CCNCc1ccc(OC)c(OC)c1	–	–	–	–	–	–	·	·	·	·
Fc1ccccc1CN1CCCN(C(=S)Nc2cccc(Cl)c2)C1	–	–	–	–	–	7	47.0	–	72.7%	–
N#Cc1c(C(F)(F)F)cc(=O)n2c1[nH]c1ccccc12	–	–	–	–	–	6	38	–	107%	–
S=C(NCCc1cccc(Cl)c1)NCc1ccccc1	–	–	–	–	–	8	66.0	–	–	55.5%
CC(C)NC(=O)N(C)C[C@H]1Oc2c(NC(=O)C3CC3)cccc2C(=O)N([C@H](C)CO)C[C@@H]1C	·	·	–	·	·	·	·	·	·	·
COc1ccc(CCNc2nc(C)nc3c2oc2ccccc23)cc1OC	–	–	–	–	–	10	119.5	–	123.0%	77.5%	KCNQ1 APC inh=–
COc1cccc(NC(=S)N(Cc2ccco2)C(C)c2ccco2)c1 (stereo not given)	–	–	–	–	–	–	·	·	·	·
CCN(CC)CCN(C(=O)c1ccc2ncsc2c1)c1nc2cc3c(cc2s1)OCO3	–	–	–	–	–	10	92.0	–	88.7%	120.0%	KCNQ1 APC inh=+
CN(C)CCN(C(=O)c1ccc2c(c1)CCCC2)c1nc2cc3c(cc2s1)OCCO3	–	–	–	–	–	11	105.5	0.352	125.0%	121.0%
COc1ccc(CCNc2ncnc3c2oc2ccccc23)cc1OC	–	–	–	–	–	–	·	·	·	·
O=C(CCN1CCCC1Cc1ccccc1)c1ccc2c(c1)OCCO2 (stereo not given)	–	–	–	–	–	7	82.5	–	77.7%	99.5%
SMILES	KCNQ1 act	hERG protect	KCNK3 block	Kir21 inh	KCNK9 block	KCNQ1 block	KCNQ1 inh valid	CHO KCNQ1 ctr	KCNQ2 spec	KCNQ1-KCNE1 inh	others
O=C(Nc1ccc(Cl)c(Cl)c1)Nc1ccccc1O	–	–	–	–	–	7	72	–	–	66%
OC[C@@H]1[C@@H](c2ccc(Cl)cc2)C(c2ccc(F)cc2)=NN1c1ccccc1	·	·	–	·	·	·	·	·	·	·
CCOc1ccc(NC(=S)NC(=O)c2c(Cl)cnn2CC)c([N+](=O)[O-])c1	–	–	–	–	–	–	·	·	·	·
Cc1ccccc1CSc1ccc(-c2ccc3c(c2)OCO3)nn1	–	–	–	–	–	7	131.5	0.359	106.0%	156.0%
CCOC(=O)c1nc(Nc2ccccc2)c2ccccc2n1	–	–	–	–	–	–	·	·	·	·
CC1CC(C)CN(C(=O)c2ccc(C#N)cc2)C1 (stereo not given)	–	–	–	–	–	–	·	·	·	·
CN(Cc1ccc(F)cc1)C(=O)c1cccc(S(=O)(=O)N2CCN(c3ccccc3)CC2)c1	–	–	–	–	–	7	75.5	–	70.3%	–
Cc1ccc(N=Nc2c(N)[nH]n3c(=O)cc(-c4ccccc4)nc23)cc1	–	–	–	–	–	9	46	–	–	87%
CC(C)(C)c1csc(N/N=C/c2cccnc2)n1	–	–	–	–	–	–	·	·	·	·
Cc1ccc(NC(=O)CN2C(=O)S/C(=C/c3ccc(-c4cc(C(=O)O)ccc4C)o3)C2=O)cc1C	–	–	–	–	–	–	·	·	·	·
CC(C)COc1cccc(C(=O)Nc2ccc(N3CCOCC3)cc2N2CCOCC2)c1	–	–	–	–	–	–	·	·	·	·
Cc1cccc(C(=O)Nc2ccc(C(=O)Nc3ccc(O)cc3)cc2)c1	–	–	–	–	–	–	·	·	·	·
N#Cc1c(-c2cccs2)nc(SCc2ccc(Cl)cc2)[nH]c1=O	–	–	–	–	–	8	–	–	–	–
COc1ccc(CCC(C)NCCc2ccc(Cl)cc2Cl)cc1 (stereo not given)	–	–	–	-13.4	–	14	99.0	–	96.3%	106.5%
CC1CCCCN1c1nc(-c2ccncc2)nc2ccccc12 (stereo not given)	–	–	–	–	–	–	·	·	·	·

Screens: PubChem, Johns Hopkins Ion Channel Center
